Data on five compounds can be found in PubChem BioAssay AID504324 (Broad Institute, 2011).

Each structure is given as a SMILES string. The source made the active and inactive calls.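 The calls were made as follows: active = compounds lowering the signal whose fitted half-maximal concentration is at most ten times their top tested dose; inconclusive = flat curve with a 30 to 70% drop, or poor fit; inactive = rising signal, flat curve, or potency beyond limit.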

The subject of test [1] is U2OS HRE-luciferase reporter, zinc medium, luminescence. Description: HRE-luciferase induction in zinc-containing medium – U2OS HRE-luc cells, dry powder, mechanism study for HIF pathway activator project, dose response (AID 504324). The essentials:
(§1)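 assay system = human osteosarcoma U2OS cells stably expressing 3×HRE-driven luciferase reporter | medium = phenol red-free DMEM with FBS and 50 µM zinc | compound = 8-point, 3-fold compound series | schedule = cells plated 24 h before dosing, compound exposure 24 h, 37 °C | measured by = luciferase luminescence, Steady-Glo reagent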

Experiment in test [2]: as above
The conditions noted are these: U2OS HRE-luciferase reporter, zinc medium, luminescence; at 38 µM (top of the series). The essentials:
as §1
(In general: Reporter assays use an easily measured gene product as a stand-in for the process of interest.)

As for `c1ccc(-c2nnc(-c3ccccn3)nc2Nc2cnc3ccccc3n2)cc1`, the AC50 in test [1] is 10.6 µM.

Consider `Oc1ccc(CNC2CCc3ccccc32)c2cccnc12` (stereo not given), for which the AC50 in test [1] is > 38 µM (inactive).

In the case of `c1ccc(-c2cnc(Nc3nc(-c4ccccn4)nnc3-c3ccccc3)s2)cc1`, the activity change, negative = decrease in test [2] is 44.9% (inactive).

As to `c1ccc(-c2nnc(-c3ccccn3)nc2Nc2nc3ccccc3s2)cc1`, the AC50 in test [1] was 5.6 µM.

`Cc1cccc(Nc2nc(-c3ccccn3)nnc2-c2ccccc2)n1`: the activity change, negative = decrease in test [2] was 4620% (inactive).

Broadly, the AC50 is the concentration giving half of the maximal activity seen.
